Measured values as given in ChEMBL document CHEMBL4190359, “Synthesis and Investigation of S-Substituted 2-Mercaptobenzoimidazoles as Inhibitors of Hedgehog Signaling” (ACS Med Chem Lett, 2017).
The source made the active and inactive calls. The calls are words filed in the database; no cut-off is given here.

Tests used:
[1] = target: T1, Alkaline phosphatase, tissue-nonspecific isozyme (Homo sapiens) (UniProt P05186); assay: Inhibition of recombinant human C-terminal His6-tagged alkaline phosphate activity (Leu18 to Ser502 residues) using CDP-star as substrate pretreated for 30 mins followed by substrate addition measured after 60 mins by luminescence assay
T1 sequence (whole entry): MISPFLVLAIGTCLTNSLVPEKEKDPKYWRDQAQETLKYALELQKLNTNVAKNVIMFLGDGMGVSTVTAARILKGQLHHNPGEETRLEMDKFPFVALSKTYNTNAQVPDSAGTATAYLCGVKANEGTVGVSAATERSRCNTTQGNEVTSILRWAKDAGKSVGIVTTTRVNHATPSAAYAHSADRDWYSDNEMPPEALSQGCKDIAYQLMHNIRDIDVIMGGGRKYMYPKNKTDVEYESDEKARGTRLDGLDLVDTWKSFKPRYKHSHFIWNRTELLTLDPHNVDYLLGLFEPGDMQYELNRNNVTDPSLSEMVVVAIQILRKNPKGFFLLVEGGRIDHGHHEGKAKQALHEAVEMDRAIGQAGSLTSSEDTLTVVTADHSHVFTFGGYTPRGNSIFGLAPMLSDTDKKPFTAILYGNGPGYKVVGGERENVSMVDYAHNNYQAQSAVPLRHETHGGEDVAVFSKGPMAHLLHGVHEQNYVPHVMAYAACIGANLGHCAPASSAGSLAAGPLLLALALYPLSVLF

[2] = (§1) Inhibition of Hedgehog signaling pathway in mouse C3H10T1/2 cells assessed as reduction in purmorphamine-induced increase in alkaline phosphatase level using CDP-star as substrate pretreated for 1 hr followed by purmorphamine addition measured after 5 days by luminescence assay; format: cell-based
How it was run: (§2)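 Osteogenesis assay in multipotent C3H/10T1/2 mesenchymal progenitor cells; differentiation to osteoblasts driven by SMO agonist purmorphamine; read-out is induced alkaline phosphatase expression; IC50 derived from reduction of this signal.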

[3] = Inhibition of Hedgehog signaling in mouse Shh Light2 cells assessed as reduction in purmorphamine-induced Gli mediated transcriptional activity pretreated for 1 hr followed by purmorphamine addition measured after 48 hrs by luciferase reporter gene assay; format: cell-based
[4] = Cytotoxicity against mouse Shh Light2 cells assessed as cell viability by CellTiter Glo assay; format: cell-based, Shh Light II; design: concentration or dose not given beside the values; details: read-out: Activity
[5] = Cytotoxicity against mouse C3H10T1/2 cells assessed as cell viability by CellTiter-Glo assay; format: cell-based, C3H 10T1/2; design: concentration or dose not given beside the values; details: read-out: Activity
Shh Light II = assay: Cytotoxicity against mouse Shh Light2 cells by CellTiter Glo assay; format: cell-based
C3H 10T1/2 = assay: Cytotoxicity against mouse C3H10T1/2 cells by CellTiter-Glo assay; format: cell-based
Mus musculus = organism: Mus musculus; assay: as §1; format: cell-based; how it was run: as §2
Homo sapiens = organism: Homo sapiens; assay: Inhibition of Hedgehog signaling pathway (unknown origin); details: concentration not given here
[6] = Mus musculus, C3H 10T1/2, read-out: IC50
[7] = Mus musculus, Shh Light2, read-out: IC50

| Compound | inhibition [1] | IC50 [2, 6] [µM] | IC50 [3, 7] [µM] | IC50 [2] | IC50 [3] | inhibition (Homo sapiens) [%] | viability [4] [%] | viability [5] [%] | IC50 (Shh Light II) [µM] | IC50 (C3H 10T1/2) [µM] | inhibition (Mus musculus) |
| --- | --- | --- | --- | --- | --- | --- | --- | --- | --- | --- | --- |
| CC(C)c1ccccc1OCCSc1nc2ccccc2[nH]1 | inactive | > 10 |  |  |  |  |  | > 80 |  |  |  |
| COC(=O)c1cccc(OCCSc2nc3ccccc3[nH]2)c1 | inactive |  |  | Not Active | Not Active |  | > 80 | > 80 |  |  |  |
| Cc1cccc(OCCCSc2nc3ccccc3[nH]2)c1 | inactive |  |  | Not Active |  |  |  | > 80 |  |  |  |
| Cc1cc(OCCSc2nc3ccccc3[nH]2)ccc1Cl | inactive | 2.57 | 7.89 |  |  |  | > 80 | > 80 |  |  |  |
| Cc1ccc(OCCCSc2nc3ccccc3[nH]2)cc1 | inactive | 6.29 |  |  |  |  |  | > 80 |  |  |  |
| Cc1ccccc1OCCSc1nc2ccccc2[nH]1 | inactive | 4.26 | 6.93 |  |  |  | > 80 | > 80 |  |  |  |
| Cc1cccc(C)c1OCCCSc1nc2ccccc2[nH]1 | inactive | 5.6 | 4.12 |  |  |  | > 80 | > 80 |  |  |  |
| CC(C)c1cccc(OCCSc2nc3ccccc3[nH]2)c1 | inactive | 9.17 |  |  |  |  |  | > 80 |  |  |  |
| CS(=O)(=O)c1ccc(C(=O)Nc2ccc(Cl)c(-c3ccccn3)c2)c(Cl)c1 [VISMODEGIB] | inactive | 0.14 | 0.98 |  |  |  | > 80 | > 80 |  |  |  |
| COc1ccccc1OCCSc1nc2ccccc2[nH]1 | inactive | 2.61 |  |  |  |  |  | > 80 |  |  |  |
| c1ccc2cc(OCCSc3nc4ccccc4[nH]3)ccc2c1 | inactive | 4.49 | 7.29 |  |  |  | > 80 | > 80 |  |  |  |
| Fc1ccccc1OCCSc1nc2ccccc2[nH]1 | inactive | 2.32 |  |  |  |  |  | > 80 |  |  |  |

The next lines start with results.

| inhibition [1] | IC50 [2, 6] [µM] | IC50 [3, 7] [µM] | IC50 [2] | IC50 [3] | inhibition (Homo sapiens) [%] | Compound | viability [4] [%] | viability [5] [%] | IC50 (Shh Light II) [µM] | IC50 (C3H 10T1/2) [µM] | inhibition (Mus musculus) |
| --- | --- | --- | --- | --- | --- | --- | --- | --- | --- | --- | --- |
| inactive | 5.63 | 3.55 |  |  |  | COc1ccc(SCCSc2nc3ccccc3[nH]2)cc1 | > 80 | > 80 |  |  |  |
| inactive | 2.9 |  |  |  |  | Cc1ccc(C)c(OCCSc2nc3ccccc3[nH]2)c1C |  | > 80 |  |  |  |
| inactive | > 10 |  |  |  |  | Cc1ccc2nc(NCCOc3c(C)cccc3C)sc2c1 |  | > 80 |  |  |  |
| inactive | 2.23 | 8.12 |  |  |  | Oc1ccc(OCCSc2nc3ccccc3[nH]2)cc1 |  |  | 7.7 | 7.12 |  |
| inactive | 1.76 | 3.16 |  |  |  | Cc1cccc(C)c1OCCSc1nc2ccccc2[nH]1 | > 80 | > 80 |  |  | Dose-dependent effect |
| inactive | 2.22 | 8.92 |  |  |  | c1ccc(OCCSc2nc3ccccc3[nH]2)cc1 | > 80 | > 80 |  |  |  |
| inactive | 4.47 | 6.49 |  |  |  | O=[N+]([O-])c1cccc(OCCSc2nc3ccccc3[nH]2)c1 | > 80 | > 80 |  |  |  |
| inactive |  |  | Not Active |  |  | c1ccc(-c2ccc(OCCSc3nc4ccccc4[nH]3)cc2)cc1 |  | > 80 |  |  |  |
| inactive | 2.08 | 5.11 |  |  |  | Cc1cccc(OCCSc2nc3ccccc3[nH]2)c1 | > 80 | > 80 |  |  |  |
| inactive | 6.41 |  |  |  |  | Cc1ccc(C)c(OCCSc2nc3ccccc3[nH]2)c1 |  | > 80 |  |  |  |
| inactive | 3.06 | 3.48 |  |  |  | Cc1cccc(SCCSc2nc3ccccc3[nH]2)c1 | > 80 | > 80 |  |  |  |
|  |  |  |  |  | 12 | CCOC(=O)CCCn1c(SCCOc2c(F)cccc2F)nc2ccccc21 |  |  |  |  |  |
| inactive | 5.71 |  |  |  |  | Clc1cc(Cl)c(SCCSc2nc3ccccc3[nH]2)cc1Cl |  | > 80 |  |  |  |
| inactive | 2.85 | > 10 |  |  |  | Clc1ccc(SCCCSc2nc3ccccc3[nH]2)cc1 | > 80 | > 80 |  |  |  |
| inactive |  |  | Not Active |  |  | Cc1ccc(OCCSc2nc3ccccc3[nH]2)c([N+](=O)[O-])c1 |  | > 80 |  |  |  |
| inactive |  |  | Not Active |  |  | Cc1ccc2nc(NCCOc3ccccc3)sc2c1 |  | > 80 |  |  |  |
